Data published in ChEMBL document CHEMBL2169846, “Design and synthesis of Pictet-Spengler condensation products that exhibit oncogenic-RAS synthetic lethality and induce non-apoptotic cell death” (Bioorg Med Chem Lett, 2012).
Activity calls are given as the source filed them. The rule behind the calls is not given here.

Legend:
BJeLR [1] = experiment: Cytotoxicity against human BJeLR cells expressing RAS G12V mutant at 0.57 uM at 24 hrs by trypan blue staining; format: functional, cell-based
Outline: (§1)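 Time-course in BJ-TERT/LT/ST/RAS^V12 cells exposed for the designated times to erastin (10 µM), test compound (30 µM) or RSL3 (0.57 µM) to follow onset of death. Data representative of duplicate experiments.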

BJeLR [2] = experiment: Cytotoxicity against human BJeLR cells expressing RAS G12V mutant at 0.57 uM at 12 hrs by trypan blue staining; format: functional, cell-based; outline: as §1
BJeLR [3] = experiment: Induction of reactive oxygen species production in human BJeLR cells expressing RAS G12V mutant after 6 hrs by DCF-based flow cytometric analysis; format: functional, cell-based
BJeH [4] = experiment: Induction of reactive oxygen species production in human BJeH cells expressing wild type RAS after 6 hrs by DCF-based flow cytometric analysis; format: functional, cell-based
BJeH [5] = experiment: Cytotoxicity against human BJeH cells expressing wild type RAS at 568 nM after 24 hrs by trypan blue staining; format: functional, cell-based
BJeH [6] = experiment: Cytotoxicity against human BJeH cells expressing wild type RAS at 1 uM after 24 hrs by trypan blue staining; format: functional, cell-based
BJeLR [7] = experiment: Cytotoxicity against human BJeLR cells expressing RAS G12V mutant at 1 uM after 24 hrs by trypan blue staining; format: functional, cell-based
BJeLR [8] = experiment: Cytotoxicity against human BJeLR cells expressing RAS G12V mutant at 10 uM at 12 hrs by trypan blue staining; format: functional, cell-based
BJeLR [9] = experiment: Cytotoxicity against human BJeLR cells expressing RAS G12V mutant at 10 uM at 24 hrs by trypan blue staining; format: functional, cell-based
BJeH [10] = experiment: Cytotoxicity against human BJeH cells expressing wild type RAS at 10 uM after 24 hrs by trypan blue staining; format: functional, cell-based
[11] = test system: E3 ubiquitin-protein ligase Mdm2 (Homo sapiens), Q00987 [C464A]; experiment: Inhibition of Mdm2 C464A mutant at 20 ug/mL after 2 hrs by cell-based luciferase assay
E3 ubiquitin-protein ligase Mdm2 (Homo sapiens), Q00987 [C464A], sequence (Q00987 whole entry C464A): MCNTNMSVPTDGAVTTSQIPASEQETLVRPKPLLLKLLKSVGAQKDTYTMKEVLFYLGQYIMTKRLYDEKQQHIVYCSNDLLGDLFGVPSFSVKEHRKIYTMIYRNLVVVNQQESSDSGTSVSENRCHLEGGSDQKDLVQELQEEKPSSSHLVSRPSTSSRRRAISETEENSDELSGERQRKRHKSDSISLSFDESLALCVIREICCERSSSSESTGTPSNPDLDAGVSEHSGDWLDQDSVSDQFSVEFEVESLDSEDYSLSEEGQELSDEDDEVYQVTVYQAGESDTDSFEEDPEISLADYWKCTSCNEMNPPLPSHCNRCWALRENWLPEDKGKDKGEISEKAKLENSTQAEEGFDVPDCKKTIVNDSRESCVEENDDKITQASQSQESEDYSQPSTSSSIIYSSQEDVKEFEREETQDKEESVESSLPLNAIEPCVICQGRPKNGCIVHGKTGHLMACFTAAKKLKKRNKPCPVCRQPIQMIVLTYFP

[12] = target: E3 ubiquitin-protein ligase Mdm2 (Homo sapiens) (UniProt Q00987); experiment: Inhibition of wild type Mdm2 at 20 ug/mL after 2 hrs by cell-based luciferase assay
E3 ubiquitin-protein ligase Mdm2 (Homo sapiens), sequence (Q00987 whole entry, looked up): as the sequence (Q00987 whole entry C464A) above, with A464C counted along it

U2OS [13] = experiment: Cytotoxicity against human U2OS cells after 48 hrs by alamar blue assay; format: functional; conditions: read-out: LC50 (the source's name)
MCF7 = experiment: Cytotoxicity against human MCF7 cells after 48 hrs by alamar blue assay; format: functional; conditions: MCF7, 48 h, read-out: LC50 (the source's name)
[14] = Cytotoxicity against human BJeH cells expressing wild type RAS after 48 hrs by alamar blue assay; format: functional, cell-based; conditions: read-out: LC50 (the source's name)
[15] = Cytotoxicity against human HT1299 cells after 48 hrs by alamar blue assay; format: functional; conditions: HT1299, 48 h, read-out: LC50 (the source's name)
BJeLR [16] = experiment: Cytotoxicity against human BJeLR cells expressing RAS G12V mutant at 20 ug/mL after 48 hrs by alamar blue assay; format: functional, cell-based
HT-1080 = experiment: Cytotoxicity against human HT1080 cells after 48 hrs by alamar blue assay; format: functional; conditions: HT-1080, 48 h, read-out: LC50 (the source's name)
RKO = experiment: Cytotoxicity against human RKO cells after 48 hrs by alamar blue assay; format: functional; conditions: read-out: LC50 (the source's name)
[17] = Ratio of MEL24 LC50 to compound LC50 for human BJeLR cells expressing RAS G12V mutant; format: functional
BJeH [18] = experiment: Cytotoxicity against human BJeH cells expressing wild type RAS at 20 ug/mL after 48 hrs by alamar blue assay; format: functional, cell-based
[19] = Cytotoxicity against human BJeLR cells expressing RAS G12V mutant after 48 hrs by alamar blue assay; format: functional, cell-based; conditions: read-out: LC50 (the source's name)
U2OS [20] = experiment: Cytotoxicity against human U2OS cells at 20 ug/mL after 48 hrs by alamar blue assay; format: functional, cell-based

SMILES | Activity (BJeLR [3]) | Activity (BJeH [4]) | inhibition [11] | inhibition [12] | CC50 (MCF7) [µM] | CC50 [15] [µM] | CC50 (HT-1080) [µM] | CC50 (RKO) [µM] | also measured
COC(=O)c1ccc(C2c3[nH]c4ccccc4c3CC(C(=O)OC)N2C(=O)CCl)cc1 (stereo unspecified) | Active | Active |  |  |  |  |  |  | Activity (BJeLR [1]): Active; Activity (BJeLR [2]): Active; Activity (BJeH [5]): inactive
CN[C@@H]1C[C@H]2O[C@@](C)([C@@H]1OC)n1c3ccccc3c3c4c(c5c6ccccc6n2c5c31)C(=O)NC4 |  |  |  |  |  |  |  |  | Activity (BJeH [6]): Active; Activity (BJeLR [7]): Active
CCOc1ccccc1-n1c(C(C)N2CCN(C(=O)COc3ccc(Cl)cc3)CC2)nc2ccccc2c1=O (stereo unspecified) | Active | Active |  |  |  |  |  |  | Activity (BJeLR [8]): Active; Activity (BJeLR [9]): Active; Activity (BJeH [10]): inactive
CC(CO)C1c2[nH]c3ccccc3c2CCN1C(=O)OC(C)(C)C (stereo unspecified) |  |  | inactive | inactive | 22.1 | 24.8 | 46 | 16 | CC50 (U2OS [13]): 17.8 µM; CC50 [14]: 60.7 µM; Activity (BJeLR [16]): inactive
CN1C(=O)C(C2NC=Cc3c2[nH]c2ccccc32)C(=O)N(C)C1=O (stereo unspecified) |  |  | inactive | inactive | 61.7 | 61.7 | 16 | 25 | Ratio [17]: 2; Activity (BJeH [18]): inactive; CC50 [19]: 12.9 µM; Activity (U2OS [20]): inactive
